Measurements taken from ChEMBL document CHEMBL3877264, “Quinolidene-rhodanine conjugates: Facile synthesis and biological evaluation” (Eur J Med Chem, 2017).
Converted amounts (≈) assume the structure as drawn.

Experiments:
[1] = Cytotoxicity against human A549 cells measured after 48 hrs by MTT assay; format: toxicity, cell-based
Escherichia coli [2] = assay: Growth inhibition of Escherichia coli NCIM 2688 at 10 ug/ml measured after 8 hrs relative to control; format: functional; conditions: NCIM 2688, 8 h, read-out: GI
Outline: (§1)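 Bacteria grown in LB at 37 °C and 180 rpm to OD 1. Compounds added to wells, then 0.1% inoculum of 1 OD culture (620 nm). Growth read as OD at 620 nm after 8 h for gram-negative and after 12 h for gram-positive strains.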

[3] = system: Mycobacterium tuberculosis; assay: Growth inhibition of Mycobacterium tuberculosis H37Ra ATCC 25177 at active stage measured after 8 days by XTT dye based two fold dilution method; format: functional; conditions: H37Ra ATCC 25177, 192 h
Outline: (§2)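 MTB H37Ra was grown in Dubos medium, then exposed in Mycobacterium pheli minimal medium (pH 6.6) to compounds dissolved in DMSO. The assay ended on day 8 (active) or day 12 (dormant). Viable cells were measured by XTT reduction menadione assay at 470 nm, blank-corrected, relative to vehicle control. Triplicates were expressed as mean ± SD. MIC came from dose-response curves.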

Bacillus subtilis [4] = assay: Growth inhibition of Bacillus subtilis NCIM 2079 at 30 ug/ml measured after 12 hrs relative to control; format: functional; conditions: NCIM 2079, 12 h, read-out: GI; outline: as §1
[5] = system: Mycobacterium tuberculosis; assay: Growth inhibition of Mycobacterium bovis BCG ATCC 35743 at active stage at 6.25 ug/ml measured after 8 days by nitrate reductase dye based two fold dilution method relative to control; format: functional; conditions: BCG str. ATCC 35743, 192 h, read-out: GI
Outline: (§3)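 M. bovis BCG was grown in Dubos medium and assayed in Mycobacterium pheli minimal medium (pH 6.6), with compounds from DMSO stocks. Incubation lasted 8 days for active and 12 days for dormant cultures. Viability was read by nitrate reductase at 540 nm against cell-free blanks, with vehicle set as 100% growth. Primary screen was at 30, 10 and 3 µg/ml, in triplicate, mean ± SD. MIC was taken from dose-response curves.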

[6] = system: Mycobacterium tuberculosis; assay: Growth inhibition of Mycobacterium bovis BCG ATCC 35743 at dormant stage at 6.25 ug/ml measured after 12 days by nitrate reductase dye based two fold dilution method relative to control; format: functional; conditions: BCG str. ATCC 35743, 288 h, read-out: GI; outline: as §3
[7] = system: Mycobacterium tuberculosis; assay: Growth inhibition of Mycobacterium bovis BCG ATCC 35743 at dormant stage at 25 ug/ml measured after 12 days by nitrate reductase dye based two fold dilution method relative to control; format: functional; conditions: BCG str. ATCC 35743, 288 h, read-out: GI; outline: as §3
Aspergillus niger = assay: Antifungal activity against Aspergillus niger NCIM 1196 by standard agar method; format: functional
Outline: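 MICs determined by standard agar method; DMSO as solvent control.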

[8] = system: Mycobacterium tuberculosis; assay: Growth inhibition of Mycobacterium tuberculosis H37Ra ATCC 25177 at dormant stage at 0.78 ug/ml measured after 12 days by XTT dye based two fold dilution method relative to control; format: functional; conditions: H37Ra ATCC 25177, 288 h, read-out: GI; outline: as §2
Pseudomonas fluorescens [9] = assay: Growth inhibition of Pseudomonas fluorescens NCIM 2036 at 30 ug/ml measured after 8 hrs relative to control; format: functional; conditions: NCIM 2036, 8 h, read-out: GI; outline: as §1
[10] = system: Mycobacterium tuberculosis; assay: Growth inhibition of Mycobacterium bovis BCG ATCC 35743 at dormant stage at 0.78 ug/ml measured after 12 days by nitrate reductase dye based two fold dilution method relative to control; format: functional; conditions: BCG str. ATCC 35743, 288 h, read-out: GI; outline: as §3
[11] = system: Mycobacterium tuberculosis; assay: Growth inhibition of Mycobacterium tuberculosis H37Ra ATCC 25177 at dormant stage at 3.13 ug/ml measured after 12 days by XTT dye based two fold dilution method relative to control; format: functional; conditions: H37Ra ATCC 25177, 288 h, read-out: GI; outline: as §2
[12] = system: Mycobacterium tuberculosis; assay: Growth inhibition of Mycobacterium tuberculosis H37Ra ATCC 25177 at dormant stage at 50 ug/ml measured after 12 days by XTT dye based two fold dilution method relative to control; format: functional; conditions: H37Ra ATCC 25177, 288 h, read-out: GI; outline: as §2
[13] = system: Mycobacterium tuberculosis; assay: Growth inhibition of Mycobacterium bovis BCG ATCC 35743 at active stage at 12.5 ug/ml measured after 8 days by nitrate reductase dye based two fold dilution method relative to control; format: functional; conditions: BCG str. ATCC 35743, 192 h, read-out: GI
Pseudomonas fluorescens [14] = assay: Growth inhibition of Pseudomonas fluorescens NCIM 2036 at 3 ug/ml measured after 8 hrs relative to control; format: functional; conditions: NCIM 2036, 8 h, read-out: GI; outline: as §1
[15] = system: Mycobacterium tuberculosis; assay: Growth inhibition of Mycobacterium bovis BCG ATCC 35743 at dormant stage at 100 ug/ml measured after 12 days by nitrate reductase dye based two fold dilution method relative to control; format: functional; conditions: BCG str. ATCC 35743, 288 h, read-out: GI; outline: as §3
Bacillus subtilis [16] = assay: Growth inhibition of Bacillus subtilis NCIM 2079 at 3 ug/ml measured after 12 hrs relative to control; format: functional; conditions: NCIM 2079, 12 h, read-out: GI; outline: as §1
Pseudomonas fluorescens [17] = assay: Growth inhibition of Pseudomonas fluorescens NCIM 2036 at 10 ug/ml measured after 8 hrs relative to control; format: functional; conditions: NCIM 2036, 8 h, read-out: GI; outline: as §1
[18] = system: Mycobacterium tuberculosis; assay: Growth inhibition of Mycobacterium tuberculosis H37Ra ATCC 25177 at dormant stage at 6.25 ug/ml measured after 12 days by XTT dye based two fold dilution method relative to control; format: functional; conditions: H37Ra ATCC 25177, 288 h, read-out: GI; outline: as §2
Escherichia coli [19] = assay: Growth inhibition of Escherichia coli NCIM 2688 at 3 ug/ml measured after 8 hrs relative to control; format: functional; conditions: NCIM 2688, 8 h, read-out: GI; outline: as §1
Staphylococcus aureus = assay: Antibacterial activity against of Staphylococcus aureus NCIM 2010 measured after 12 hrs; format: functional; conditions: NCIM 2010, 12 h; outline: as §1

SMILES | GI50 at 48 h [1] [µg/mL] | inhibition of growth at 10 µg/mL (Escherichia coli [2]) [%] | IC50 [3] [µg/mL] | IC90 [3] [µg/mL] | inhibition of growth at 30 µg/mL (Bacillus subtilis [4]) [%] | inhibition of growth at 6.25 µg/mL [6] [%] | inhibition of growth at 25 µg/mL [7] [%] | MIC (Aspergillus niger) [µg/mL] | inhibition of growth at 0.78 µg/mL [8] [%] | inhibition of growth at 30 µg/mL (Pseudomonas fluorescens [9]) [%] | inhibition of growth at 0.78 µg/mL [10] [%] | inhibition of growth at 3.13 µg/mL [11] [%] | inhibition of growth at 50 µg/mL [12] [%] | inhibition of growth at 3 µg/mL (Pseudomonas fluorescens [14]) [%] | inhibition of growth at 100 µg/mL [15] [%] | inhibition of growth at 3 µg/mL (Bacillus subtilis [16]) [%] | inhibition of growth at 10 µg/mL (Pseudomonas fluorescens [17]) [%] | inhibition of growth at 6.25 µg/mL [18] [%] | inhibition of growth at 3 µg/mL (Escherichia coli [19]) [%] | MIC (Staphylococcus aureus) [µg/mL] | also measured
O=C1NC(=S)S/C1=C\c1cc2cc(Cl)ccc2nc1Cl | > 100 | 109 | 1.9 (≈ 5.57 µM) | 3.8 (≈ 11.1 µM) | 101 | 101 | 100 | 150 (≈ 440 µM) | -27.1 | 99.8 | -9.1 | 42.4 | 86.4 | 95.6 | 98.7 | 62.8 | 101 | 89.5 | 106 | 2.55 (≈ 7.47 µM) | inhibition of growth at 6.25 µg/mL [5]: 100%; inhibition of growth at 12.5 µg/mL [13]: 99.5%
O=C(O)CN1C(=O)/C(=C/c2cc3cc(F)ccc3nc2Cl)SC1=S | > 100 | -8.65 | > 30 | > 30 | -5.15 | 100 | 99.8 | 25 (≈ 65.3 µM) | -24 | 2.4 | 98.5 | 9.18 | 83.2 | 6.76 | 98.2 | -1.39 | 1.08 | 7.26 | -2.27 | > 30 | –
Cc1cccc2cc(/C=C3\SC(=S)N(CC(=O)O)C3=O)c(Cl)nc12 | > 100 | 3.38 | 21.2 (≈ 56 µM) | 27.3 (≈ 72.1 µM) | -24.5 | – | – | 200 (≈ 528 µM) | -43.4 | 54.8 | – | 11.5 | 102 | 11.2 | – | -3.67 | 21.3 | -2.45 | 8.28 | > 30 | –
O=C1NC(=S)S/C1=C\c1cc2cc(F)ccc2nc1Cl | > 100 | 27.5 | – | – | -3.29 | 100 | 100 | 25 (≈ 77 µM) | -24.1 | 50.2 | -38.3 | 28.4 | 110 | 29.3 | 98.5 | -6.11 | 54.6 | 73.1 | 18.9 | 22.6 (≈ 69.7 µM) | inhibition of growth at 6.25 µg/mL [5]: 99.5%; inhibition of growth at 12.5 µg/mL [13]: 98.3%
